# HIV Env fusion: HIV envelope-mediated fusion inhibition; AID 651610; HeLa-JRFL Env/CEM21 cell fusion, luciferase; 360,000 tested, 1.1% active; inhibition, % at 12.3 µM;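 active = mean replicate inhibition score of at least 50 and every replicate individually at or above 50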;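 note: 0% = plate neutral controls and 100% = maraviroc near 300 nM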
# FN deposition inh: fibronectin deposition inhibition; 350,000 tested, 0.086% active; inhibition, % at 12.6 µM; AH1F fibroblasts, Alexa488-fibronectin deposition fluorescence, overnight; AID 743247;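 active = mean inhibition across replicates of 30% or more, regardless of how many single replicates reach that level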;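 note: positive control wells lacked labelled fibronectin entirely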
#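 Schedule: 1 h cell adhesion before compound, then overnight fibronectin incubation; test system: AH1F fibroblast monolayer depositing Alexa488-labelled fibronectin into matrix; quantity: 10000 AH1F cells per well; probe or stimulus: fluorescent fibronectin at 24 nM final; signal: fluorescence, ex 485 nm, em 525 nm; evaluation: percent inhibition as loss of matrix-bound fibronectin fluorescence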
# PAX8 inh HTS: lowers PAX8-driven luciferase in RMG-I cells. 360,000 tested, 1.2% active. inhibition, % at 12.6 µM. RMG-I TPO-luciferase reporter, SteadyGlo, 24 h;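 active = mean replicate inhibition at least 60% with every replicate also reaching 60%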;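 note: luciferase light reporting Pax8 driven TPO promoter activity; plate controls were median of neutral control wells for no effect and mitoxantrone controls for full effect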
# FGF22 binding: binders of recombinant human FGF22 by thermal shift; SYPRO orange fluorescence; percent of sucrose octasulfate shift, DMSO zero; 340,000 tested, 1.5% active; Q9HCT0; activity (Tm shift, normalised), % at 9.99 µM;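 active = mean Tm shift, scaled 0 neutral to 100 positive control, at about 1.3% or above, every replicate too, limit read from the data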
# Target sequence (Q9HCT0 whole entry, looked up): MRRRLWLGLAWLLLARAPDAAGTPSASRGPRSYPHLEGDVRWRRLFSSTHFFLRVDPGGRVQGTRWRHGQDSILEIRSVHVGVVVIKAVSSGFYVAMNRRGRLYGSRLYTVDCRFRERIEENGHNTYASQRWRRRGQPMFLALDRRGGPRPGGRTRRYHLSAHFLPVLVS
# PGC1a acetyl inh: lowers PGC1a acetylation signal in U2OS cells. AlphaScreen anti-acetyl-lysine; with virally co-expressed GCN5 acetyltransferase. inhibition, % at 15.6 µM. 350,000 tested, 0.17% active. AID 651687;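 active = every replicate shows inhibition of at least 40%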;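 note: 0% = neutral control wells and 100% = positive control wells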
# EWS-Fli inh: inhibitors of EWS/Fli oncoprotein transcriptional activity; 350,000 tested, 0.67% active; A673 NR0B1-luciferase reporter, viability-normalised; AID 651661; inhibition, % at 12.6 µM;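 active = mean inhibition of at least 50% after viability correction, with every replicate also passing that limit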;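 note: firefly luciferase signal divided by Alamar Blue viability fluorescence both relative to DMSO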
# The depositor's hits bear a star; ? = inconclusive; . = no result given; [ ] = remark or other dose. Rows were chosen to be rich in hits. Some 3.1% of all compounds tested hit in one or more screens of this group.
SMILES,HIV Env fusion,FN deposition inh,PAX8 inh HTS,FGF22 binding,PGC1a acetyl inh,EWS-Fli inh
COc1ccccc1CC(=O)Nc1ccc(NC(=O)c2cccs2)cc1,6.6,4.4,-21.9,-0.1,.,.
C/C(=N\NC(=O)COc1ccccc1-c1ccccc1)c1cccnc1,6.0,-3.1,14.4,0.0,.,0.3
CCC(=O)N(C)C[C@@H]1Oc2ncc(-c3ccccc3OC)cc2C(=O)N([C@H](C)CO)C[C@@H]1C,-1.1[16.7 µM],3.0,.,0.0,8.5,-8.1
Cc1cccc(C(=O)Oc2ccc(/C=N/NC(=O)c3ccc(O)cc3)cc2)c1,-2.7,.,-13.2,0.5,0.7,.
Cc1cc(NC(=O)CS(=O)(=O)c2cn(Cc3ccc(F)cc3)c3ccccc23)no1,79.3*,4.8,21.6,-0.1,4.6,9.4
COc1ccc(NC(=O)c2nc(C)c(C3(C)CC(c4ccccc4)=NO3)s2)cc1 (centres undefined),-302.9,2.2,43.6,-0.1,3.7,54.8*
Fc1ccc(-c2csc(=S)[nH]2)cc1,-12.0,-4.8,-28.7,43.0*,-1.0,-24.4
Cc1ccc(C)c(NC(=S)NC(NC(=O)/C=C/c2ccccc2)C(Cl)(Cl)Cl)c1 (centres undefined),47.7,-5.8,67.7*,.,1.9,.
CCC1=NN=C(c2ccc(F)cc2)C(c2c[nH]c3ccccc23)N1O (centres undefined),102.9*,1.6,.,.,-5.6,.
CC(C)NC(=O)N(C)C[C@@H]1Oc2ncc(C#Cc3ccccc3F)cc2C(=O)N([C@@H](C)CO)C[C@@H]1C,14.9[16.7 µM],0.9,.,-0.3,5.7,2.5
COc1ccc(C(=O)Nc2nc3ccccc3[nH]2)cc1,-29.3,6.9,?,-0.1,17.0,75.9*
C[C@@H]1CCCCO[C@H](CN(C)Cc2ccc(Cl)c(Cl)c2)[C@H](C)CN([C@@H](C)CO)C(=O)c2cc(NS(=O)(=O)c3ccc(Cl)cc3)ccc2O1,20.3[16.7 µM],4.0,95.4*,0.4,-20.6,5.1
CC(C)CC#Cc1ccc2c(c1)O[C@H](CN(C)Cc1ccccc1)[C@@H](C)CN([C@H](C)CO)S2(=O)=O,13.8[16.7 µM],-11.2,.,.,52.0*,25.3
C[C@@H]1CCCCO[C@H](CN(C)S(C)(=O)=O)[C@@H](C)CN([C@@H](C)CO)C(=O)c2cc(N(C)C)ccc2O1,17.1[16.7 µM],.,-13.1,-1.8,-11.3,-4.8
O=C(/C(=C\c1ccccc1)c1nc2ccccc2[nH]1)c1ccc(Cl)cc1,-153.2,-8.4,-258.8,.,.,.
O=C1CCC(=O)N1N1C(=O)C2C3c4ccccc4C(c4ccccc43)C2C1=O (centres undefined),-6.2,-5.8,-7.7,43.0*,-1.2,-3.8
O=C(c1cccc(F)c1)N1CC(=O)N2[C@H](CO)[C@@H](c3ccc(-c4ccccc4F)cc3)[C@@H]2C1,.,.,-2.8,1.0,-0.9,-0.8
COCCN(C(=O)CSc1nnc(-c2cccc(C)c2)n1C)c1c(N)n(Cc2ccccc2)c(=O)[nH]c1=O,-8.9,6.9,13.0,0.0,4.8,2.1
COc1ccc(C(=O)CSc2n[nH]c(=O)[nH]c2=O)cc1,4.1,-31.9,-8.5,42.9*,4.5,-3.1
CSc1ccccc1C(=O)C1CCCN(C(=O)c2csnn2)C1 (centres undefined),-5.0,18.3,-9.2,43.2*,-10.5,-28.8
c1csc(C(c2nnnn2C2CCCC2)N2CCOCC2)c1 (centres undefined),.,.,.,.,1.0,.
COc1ccc(N(C)S(=O)(=O)c2cccc(C(=O)Nc3ccc4c(c3)OCCO4)c2)cc1,20.9,5.6,5.3,43.5*,-15.2,-16.5
Cn1nc2c(c1C(=O)N1CCCC(C(=O)c3cc(F)ccc3F)C1)CCCC2 (centres undefined),21.9,1.5,-22.8,43.4*,.,-7.7
CCN(CC)S(=O)(=O)c1ccc(N/N=C/c2ccc(O)cc2)nc1,16.2,-3.8,9.3,0.2,-11.3,11.9
C=CCNC(=S)NC1CC(C)(C)NC(C)(C)C1,15.6,3.1,-12.7,-0.1,.,0.9
CCN(CC)C(=O)c1ccc(/C=C/c2c[nH]c3ccccc23)[n+](C)c1,-2.3,-17.0,-23.9,.,.,.
O=[N+]([O-])c1ccc(Oc2cccnc2)c([N+](=O)[O-])c1,-82.3,-1.4,64.1*,0.0,9.2,1.5
CC(NC(=O)/C(C#N)=C/c1ccco1)c1ccccc1 (centres undefined),16.7,2.2,-14.7,0.1,13.4,-0.9
CC(C)Cn1c(SCC(=O)N2CCc3ccccc3C2)nc2cc(Cl)ccc2c1=O,.,1.8,19.8,-0.2,.,10.3
